Results: publication PMC5615838 (Toxicology Reports, 2016)
pIC50: −log10 of the molar value.

What was measured:
[1] = in vitro metabolism in rat liver microsomes; assay type: in vitro ADME; conditions: 50 μM, 120 min
bone marrow PCEs = assay: in vivo micronucleus assay; set-up: species or system mouse; conditions: 500, 1000, 2000 mg/kg bw/day (oral), 2 days, male CD-1 mice
[2] = tested on: S. typhimurium strains TA98, TA100, TA1535, TA1537 and E. coli strain WP2 uvrA; assay: bacterial reverse mutation test; assay type: cell-based, Salmonella typhimurium, Escherichia coli; conditions: 50–5000 μg/plate, plate incorporation and pre-incubation, ±S9
CYP2C9 = CYP2C9 (Homo sapiens, UniProt P11712); assay: CYP inhibition, LC–MS/MS assay in human liver microsomes; assay type: in vitro ADME; conditions: pooled human liver microsomes, probe tolbutamide
Sequence of CYP2C9 (P11712 whole entry): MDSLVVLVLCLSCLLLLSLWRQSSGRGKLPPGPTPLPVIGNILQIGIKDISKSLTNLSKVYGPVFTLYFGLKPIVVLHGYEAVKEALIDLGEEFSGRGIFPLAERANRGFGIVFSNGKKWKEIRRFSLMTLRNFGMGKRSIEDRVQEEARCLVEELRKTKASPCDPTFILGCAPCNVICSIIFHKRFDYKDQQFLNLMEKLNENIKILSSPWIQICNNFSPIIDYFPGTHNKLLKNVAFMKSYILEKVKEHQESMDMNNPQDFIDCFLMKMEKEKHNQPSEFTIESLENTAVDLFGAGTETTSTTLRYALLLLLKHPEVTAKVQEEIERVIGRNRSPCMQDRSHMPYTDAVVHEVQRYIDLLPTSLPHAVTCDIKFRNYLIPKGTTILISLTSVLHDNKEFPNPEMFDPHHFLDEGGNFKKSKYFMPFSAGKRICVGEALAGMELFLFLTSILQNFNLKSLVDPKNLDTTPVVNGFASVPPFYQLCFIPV
Method in brief: (§1)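 Follow-up CYP panel in pooled human liver microsomes with CYP-specific probe substrates; CYP-specific metabolites quantified by LC-MS/MS. Test compound at 10 μM. Percent inhibition reported.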

CYP1A2 = target: T1, CYP1A2 (Homo sapiens, UniProt P05177); assay: as above; assay type: in vitro ADME; conditions: pooled human liver microsomes, probe phenacetin
T1 sequence (P05177 1-516): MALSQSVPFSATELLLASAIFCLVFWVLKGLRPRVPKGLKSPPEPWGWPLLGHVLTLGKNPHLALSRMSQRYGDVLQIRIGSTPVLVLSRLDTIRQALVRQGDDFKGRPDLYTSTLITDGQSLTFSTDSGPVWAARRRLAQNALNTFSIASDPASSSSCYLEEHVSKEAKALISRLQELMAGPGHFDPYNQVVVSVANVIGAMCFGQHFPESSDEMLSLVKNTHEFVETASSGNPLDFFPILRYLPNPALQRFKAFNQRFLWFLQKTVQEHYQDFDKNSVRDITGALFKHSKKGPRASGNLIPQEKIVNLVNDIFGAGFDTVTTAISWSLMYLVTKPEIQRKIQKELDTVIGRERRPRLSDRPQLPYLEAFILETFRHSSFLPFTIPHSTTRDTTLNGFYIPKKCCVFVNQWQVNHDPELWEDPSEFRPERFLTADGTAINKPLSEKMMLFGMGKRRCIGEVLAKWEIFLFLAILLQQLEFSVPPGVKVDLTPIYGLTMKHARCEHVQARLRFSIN
Method in brief: as §1

[3] = target: human bitter receptor hTAS2R8; conditions: antagonist; cited from earlier work
[4] = in vitro metabolism in human liver microsomes; assay type: in vitro ADME; conditions: 50 μM, 120 min
hERG = hERG (Homo sapiens, UniProt Q12809); assay: hERG electrophysiology; assay type: cell-based
Sequence of hERG (Q12809 whole entry): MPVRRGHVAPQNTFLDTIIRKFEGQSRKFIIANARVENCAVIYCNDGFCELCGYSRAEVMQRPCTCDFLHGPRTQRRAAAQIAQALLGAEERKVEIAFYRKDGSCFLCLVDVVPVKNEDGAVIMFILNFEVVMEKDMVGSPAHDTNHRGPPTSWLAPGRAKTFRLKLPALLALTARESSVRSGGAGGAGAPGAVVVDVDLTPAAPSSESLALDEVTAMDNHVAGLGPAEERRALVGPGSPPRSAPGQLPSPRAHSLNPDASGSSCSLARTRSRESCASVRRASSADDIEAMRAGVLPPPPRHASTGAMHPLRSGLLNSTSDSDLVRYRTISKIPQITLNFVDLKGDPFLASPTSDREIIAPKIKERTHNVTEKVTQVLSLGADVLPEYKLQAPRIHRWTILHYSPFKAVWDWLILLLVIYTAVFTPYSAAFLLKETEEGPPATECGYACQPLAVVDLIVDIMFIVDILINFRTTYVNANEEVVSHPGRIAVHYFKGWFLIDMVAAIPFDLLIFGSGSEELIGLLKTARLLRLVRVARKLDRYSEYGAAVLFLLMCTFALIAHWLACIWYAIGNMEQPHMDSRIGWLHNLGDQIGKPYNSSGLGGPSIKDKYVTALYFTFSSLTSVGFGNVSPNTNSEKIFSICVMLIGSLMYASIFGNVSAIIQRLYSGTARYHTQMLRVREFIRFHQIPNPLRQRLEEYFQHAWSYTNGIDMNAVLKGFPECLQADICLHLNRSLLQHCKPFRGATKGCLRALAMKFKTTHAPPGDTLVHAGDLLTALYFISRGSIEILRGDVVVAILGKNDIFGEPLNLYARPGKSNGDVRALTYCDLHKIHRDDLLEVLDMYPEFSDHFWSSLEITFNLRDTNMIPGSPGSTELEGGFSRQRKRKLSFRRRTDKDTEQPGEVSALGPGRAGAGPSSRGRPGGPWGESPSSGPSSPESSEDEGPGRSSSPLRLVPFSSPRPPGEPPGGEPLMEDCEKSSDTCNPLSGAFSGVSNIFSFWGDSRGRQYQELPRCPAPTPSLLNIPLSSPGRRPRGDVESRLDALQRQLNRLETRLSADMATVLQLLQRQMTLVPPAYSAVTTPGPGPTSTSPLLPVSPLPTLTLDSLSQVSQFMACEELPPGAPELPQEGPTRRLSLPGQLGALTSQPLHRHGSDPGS

[5] = tested on: human peripheral blood lymphocytes; assay: in vitro chromosome aberration test; conditions: 200–1300 μg/mL, 3 or 21 hr exposure, ±S9
[6] = JECFA SPET dietary exposure estimate; set-up: species or system human; conditions: 28- and 90-day toxicology studies
[7] = 90-day subchronic toxicity study, diet; assay type: in vivo, rat
Method in brief: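 Sprague-Dawley Crl:CD(SD) rats, 20/sex/group, received test compound continuously in the diet at 0, 10, 30 or 100 mg/kg bw/day for 90 consecutive days. Body-weight gain and food consumption were monitored. Clinical signs were recorded throughout treatment.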

CYP2D6 = CYP2D6 (Homo sapiens, UniProt P10635); assay: CYP inhibition, LC–MS/MS assay in human liver microsomes; assay type: in vitro ADME; conditions: pooled human liver microsomes, probe bufuralol
Sequence of CYP2D6 (P10635 whole entry): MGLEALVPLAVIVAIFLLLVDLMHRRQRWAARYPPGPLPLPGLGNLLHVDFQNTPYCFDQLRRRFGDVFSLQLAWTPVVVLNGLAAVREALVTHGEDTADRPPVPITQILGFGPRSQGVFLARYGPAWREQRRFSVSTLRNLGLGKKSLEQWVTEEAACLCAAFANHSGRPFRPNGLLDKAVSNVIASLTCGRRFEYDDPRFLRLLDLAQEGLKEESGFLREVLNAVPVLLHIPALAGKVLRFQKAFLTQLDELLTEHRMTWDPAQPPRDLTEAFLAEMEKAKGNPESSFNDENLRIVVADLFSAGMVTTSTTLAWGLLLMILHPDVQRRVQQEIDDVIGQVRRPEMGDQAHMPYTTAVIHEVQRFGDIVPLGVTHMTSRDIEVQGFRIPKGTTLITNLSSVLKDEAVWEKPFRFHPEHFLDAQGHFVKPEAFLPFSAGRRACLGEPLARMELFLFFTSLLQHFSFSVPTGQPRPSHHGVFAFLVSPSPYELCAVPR
Method in brief: as §1

SMILES: Cc1noc(C)c1Cn1cc(N2C(=O)CN(Cc3cccc(O)c3)C2=O)cn1 [S6821, 3-(1-((3,5-dimethylisoxazol-4-yl)methyl)-1H-pyrazol-4-yl)-1-(3-hydroxybenzyl)imidazolidine-2,4-dione]
- parent S6821 remaining, peak area % of time 0 [1]: 56%
- Micronucleus formation (in vivo), Result (bone marrow PCEs): Negative
- Reverse mutation (in vitro), Result [2]: Negative
- inhibition at 10 µM (CYP2C9): -3%
- inhibition at 10 µM (CYP1A2): 18%
- pIC50 [3]: 7.46
- parent S6821 remaining, peak area % of time 0 [4]: 75%
- inhibition at 10 µM (hERG): < 10%
- Chromosome aberration (in vitro), Result [5]: Negative
- NOAEL of 100 mg/kg bw/day as multiple of estimated dietary exposure [6]: 1500 times
- NOAEL ([7]; 10, 30, 100 mg/kg bw/day food ad-mix, 90 days, both sexes): 100 mg/kg bw/day
- NOEL ([7]; 90 days, females): 100 mg/kg bw/day
- NOEL ([7]; 90 days, males): 30 mg/kg bw/day
- Motor activity scores ([7]; males, 100 mg/kg bw/day, week 12, second half of 1-hour recording): slightly higher than those of controls
- Findings ([7]; up to 100 mg/kg bw/day, 90 days): No test-article related findings
- inhibition at 10 µM (CYP2D6): -2%
